Data set [1] deals with Serotonin N-acetyltransferase (Ovis aries) (UniProt Q29495). Particulars: at 100 µM.
Data set [2] has the same target. Particulars: at 100 µM. The source holds these as a separate data set.
Data set [3] shares this target. Particulars: at 100 µM. This is another data set of the same source.
The target is the same in data set [4]. Particulars: at 100 µM. This is another data set of the same source.
Data set [5] concerns the target T1, Serotonin N-acetyltransferase (Ovis aries, UniProt Q29495). Nature of the data set: Inhibition of ovine AANAT by spectrophotometric assay.
The target in data set [6] is Serotonin N-acetyltransferase (Ovis aries) (UniProt Q29495). Nature of the data set: Inhibition of ovine AANAT at 25 uM by spectrophotometric assay.
Data set [7] shares this target. Nature of the data set: Inhibition of ovine AANAT at 25 uM by alpha-KD-coupled spectrophotometric assay.
Data set [8] has the same target. Kind of data set: Inhibition of ovine AANAT in presence of Triton X-100 at 25 uM by spectrophotometric assay.
Data set [9] concerns the target T1, Serotonin N-acetyltransferase. Kind of data set: Inhibition of ovine AANAT by TLC-based radioactive assay.
Data set [10] deals with Histone acetyltransferase KAT2B (Homo sapiens) (UniProt Q92831). Kind of data set: Inhibition of PCAF HAT at 50 uM. In outline:
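Radioactive HAT assay on purified PCAF HAT catalytic domain (10 nM), with histone H3 residues 1-20 (10 μM) as substrate, in 50 mM Tris-HCl pH 8.0, 1 mM DTT, 0.1 mM EDTA, 50 μg/mL BSA, 3.3% DMSO, 30 °C. Inhibitor tested at 0-50 μM. Started with 20 μM [14C]-AcCoA and quenched after 5 min. Gel separation, phosphorimaging against [14C]-BSA standard, no-enzyme background subtracted, duplicates.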

Data set [11] can be described thus: Inhibition of melatonin biosynthesis in rat pinealocytes. The format is functional, cell-based.
Data set [12] in a line: Toxicity in rat pinealocytes. Type of data set: cell-based. Particulars: in vitro.
The target of data set [13] is Serotonin N-acetyltransferase (Ovis aries) (UniProt Q29495). Kind of data set: Inhibition of ovine AANAT at 25 uM by radioactive assay.

Molecules are shown by their SMILES. Activity calls are given as the source filed them. The calls are words filed in the database; no cut-off is given here.

Serotonin N-acetyltransferase (Ovis aries), sequence (Q29495 whole entry): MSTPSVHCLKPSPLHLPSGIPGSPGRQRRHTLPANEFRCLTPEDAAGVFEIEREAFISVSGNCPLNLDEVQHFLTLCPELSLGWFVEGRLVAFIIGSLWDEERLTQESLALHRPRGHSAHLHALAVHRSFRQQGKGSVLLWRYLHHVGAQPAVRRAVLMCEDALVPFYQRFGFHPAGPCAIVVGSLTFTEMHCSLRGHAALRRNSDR
T1 sequence (Q29495 whole entry): as above
Histone acetyltransferase KAT2B (Homo sapiens), sequence (Q92831 whole entry, looked up, the tested form may be a part): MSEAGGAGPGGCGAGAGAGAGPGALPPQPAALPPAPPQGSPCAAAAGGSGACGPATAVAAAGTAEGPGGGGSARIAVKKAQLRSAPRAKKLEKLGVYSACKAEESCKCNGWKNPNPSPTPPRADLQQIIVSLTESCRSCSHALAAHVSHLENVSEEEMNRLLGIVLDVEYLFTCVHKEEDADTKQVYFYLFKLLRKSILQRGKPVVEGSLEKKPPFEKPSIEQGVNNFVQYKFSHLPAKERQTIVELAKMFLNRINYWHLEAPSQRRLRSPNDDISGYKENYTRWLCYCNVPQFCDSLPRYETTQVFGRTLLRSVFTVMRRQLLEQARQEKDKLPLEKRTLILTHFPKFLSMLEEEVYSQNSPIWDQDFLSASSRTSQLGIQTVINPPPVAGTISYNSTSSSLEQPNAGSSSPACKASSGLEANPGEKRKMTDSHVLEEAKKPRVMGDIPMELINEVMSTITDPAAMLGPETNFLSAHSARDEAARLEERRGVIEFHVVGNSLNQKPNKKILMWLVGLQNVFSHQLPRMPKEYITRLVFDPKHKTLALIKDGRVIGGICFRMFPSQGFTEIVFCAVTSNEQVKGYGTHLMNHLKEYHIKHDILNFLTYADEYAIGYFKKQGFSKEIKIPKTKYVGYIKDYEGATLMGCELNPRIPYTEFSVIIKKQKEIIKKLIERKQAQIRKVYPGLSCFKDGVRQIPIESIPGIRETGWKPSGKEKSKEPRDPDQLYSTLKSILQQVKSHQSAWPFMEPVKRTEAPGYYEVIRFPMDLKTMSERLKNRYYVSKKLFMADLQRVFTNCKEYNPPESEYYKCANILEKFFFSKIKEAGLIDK

As for `Cc1ccc(CN2C(=O)C(C3SC(=S)N(CCS(=O)(=O)O)C3=O)c3ccccc32)cc1` (stereo not given), the inhibition in [1] came out at 84%; in data set [2], 98%; in [3] it was 54%; in [4] it was 99%. This compound showed an IC50 in data set [5] of 25.2 µM.

On to `CC(C)Oc1ccc(C(=O)CC(=O)Nc2ccc(S(=O)(=O)F)cc2)cc1`, for which the inhibition in data set [6] stood at 43%; in data set [7], 0%; in [8], 59%.

For `O=C(COc1ccc([N+](=O)[O-])cc1)N/N=C/c1ccccc1COc1ccccc1`, the inhibition in [1] worked out at 40%; in [2], 11%.

As for `O=C(CN1C(=O)C(C2SC(=S)N(CCS(=O)(=O)O)C2=O)c2ccccc21)Nc1ccccc1` (stereo not given), the inhibition was determined as 99% in data set [1], 80% in data set [2], 70% in data set [3] and 99% in data set [4]. Also, 15.8 µM corresponded to half-maximal inhibition in data set [5] (IC50).

For `O=C(O)CCCCCN1C(=O)C(C2C(=O)Nc3ccccc32)SC1=S` (stereo not given), the inhibition in [1] worked out at 100%; in data set [2], 83%; in [3], 78%; in data set [4], 94%. The compound also had an IC50 in data set [5] of 52.9 µM.

`CCOc1ccc(C(=O)CC(=O)Nc2ccc(S(=O)(=O)F)cc2)cc1OC`: the inhibition in data set [1] is 98%; in data set [2] it was 100%; in [3], 79%; in data set [4] it was 31%.

Regarding `O=C1CC(CC(=O)N/N=C/c2c(O)ccc3ccccc23)=NN1`, the inhibition in data set [1] stood at 50%; in data set [2] it was 23%.

On to `O=C(O)CCCCCN1C(=O)C(C2C(=O)N(Cc3ccc(F)cc3)c3ccccc32)SC1=S` (stereo not given), for which the IC50 was 11.1 µM in data set [9], 100 µM in data set [11] and 45.2 µM in data set [5]. The inhibition in data set [1] was found to be 81%; in [2] it was 74%; in [3], 66%; in data set [4] it was 98%. Besides, the outcome in data set [10] was inactive. Besides, the Activity entry in data set [12] is on record as “Non-toxic”.

With `COc1ccc(/N=N/c2ccc(S(=O)(=O)O)cc2)cc1`, the inhibition in [1] came out at 65%; in data set [2], 60%; in data set [3] it was 28%.

In data set [4], `O=C(O)COc1ccc(/C=N/NC(=O)c2ccc(OCc3ccccc3)cc2)cc1` gave an inhibition of 74%. The compound also displayed an IC50 in [5] of 402 µM.

For the compound `CCc1ccc(/C=N/c2c(C)n(C)n(-c3ccccc3)c2=O)cc1`, the inhibition in [6] amounted to 70%; in data set [7], 47%; in data set [13], 0%; in [8] it was 61%.

As to `O=C(O)CCCN1C(=O)/C(=C2/C(=O)Nc3ccc(Br)cc32)SC1=S`, the inhibition turned out to be 52% in [6], 21% in data set [7] and 41% in [8].

As for `COC(=O)Nc1ccc(S(=O)(=O)Nc2cc(OC)nc(OC)n2)cc1`, the inhibition in data set [1] was determined as 42%; in [2], 24%.

As for `O=C(O)CCCCCN1C(=O)/C(=C2/C(=O)N(CC(=O)O)c3ccc(Br)cc32)SC1=S`, the inhibition amounted to 43% in [6], 11% in data set [7] and 55% in [8].

For `COc1ccc(NC(=O)CN2C(=O)/C(=C3\SCN(CCS(=O)(=O)O)C3=O)c3ccccc32)cc1`, the inhibition in data set [6] was 52%; in [7], 56%; in data set [13], 0%; in data set [8], 41%.

Regarding `COc1ccc(/C=N/c2ccc(CC(=O)O)cc2)cc1`, the inhibition amounted to 41% in data set [1], 30% in data set [2], 64% in data set [3] and 13% in [4].

(Values after ChEMBL document CHEMBL1137607, “De novo discovery of serotonin N-acetyltransferase inhibitors” (J Med Chem, 2007).)
